Calls of active or inactive are those of the source. The rule behind the calls is not given here.
Assays:
[1] = target: Serine/threonine-protein phosphatase 6 regulatory ankyrin repeat subunit C (Homo sapiens) (UniProt Q8NB46); experiment: Binding affinity to serine/threonine-protein phosphatase 6 regulatory ankyrin repeat subunit C in human INA-6 cells after 3 hrs by nanoLC-MS/MS method; type: cell-based
In short: (§1)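 The biotinylated inhibitor was loaded on streptavidin beads, with empty beads as the control. Eluates were trypsin-digested and run by nanoLC-MS/MS. Inhibitor/control ratios came from label-free quantification, taken as medians of five biological replicates. Enrichment was called at Benjamini-Hochberg-adjusted limma p < 0.02.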

[2] = target: Serine/threonine-protein kinase mTOR (Homo sapiens) (UniProt P42345); experiment: Binding affinity to mTOR protein in human INA-6 cells after 3 hrs by Western blot method; type: cell-based
In short: (§2)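 INA-6 lysate was incubated with compound-coupled streptavidin beads or with beads only as the control. Captured-protein eluates were Western blotted with specific antibodies against DNA-PK, ATM, ATR or mTOR. H2AX staining or Ponceau S served as loading controls.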

[3] = target: CCR4-NOT transcription complex subunit 1 (Homo sapiens) (UniProt A5YKK6); experiment: Binding affinity to CNOT1 protein in human INA-6 cells after 3 hrs by nanoLC-MS/MS method; type: cell-based; in short: as §1
Sequence of CCR4-NOT transcription complex subunit 1 (Homo sapiens) (A5YKK6 whole entry, one chain of several): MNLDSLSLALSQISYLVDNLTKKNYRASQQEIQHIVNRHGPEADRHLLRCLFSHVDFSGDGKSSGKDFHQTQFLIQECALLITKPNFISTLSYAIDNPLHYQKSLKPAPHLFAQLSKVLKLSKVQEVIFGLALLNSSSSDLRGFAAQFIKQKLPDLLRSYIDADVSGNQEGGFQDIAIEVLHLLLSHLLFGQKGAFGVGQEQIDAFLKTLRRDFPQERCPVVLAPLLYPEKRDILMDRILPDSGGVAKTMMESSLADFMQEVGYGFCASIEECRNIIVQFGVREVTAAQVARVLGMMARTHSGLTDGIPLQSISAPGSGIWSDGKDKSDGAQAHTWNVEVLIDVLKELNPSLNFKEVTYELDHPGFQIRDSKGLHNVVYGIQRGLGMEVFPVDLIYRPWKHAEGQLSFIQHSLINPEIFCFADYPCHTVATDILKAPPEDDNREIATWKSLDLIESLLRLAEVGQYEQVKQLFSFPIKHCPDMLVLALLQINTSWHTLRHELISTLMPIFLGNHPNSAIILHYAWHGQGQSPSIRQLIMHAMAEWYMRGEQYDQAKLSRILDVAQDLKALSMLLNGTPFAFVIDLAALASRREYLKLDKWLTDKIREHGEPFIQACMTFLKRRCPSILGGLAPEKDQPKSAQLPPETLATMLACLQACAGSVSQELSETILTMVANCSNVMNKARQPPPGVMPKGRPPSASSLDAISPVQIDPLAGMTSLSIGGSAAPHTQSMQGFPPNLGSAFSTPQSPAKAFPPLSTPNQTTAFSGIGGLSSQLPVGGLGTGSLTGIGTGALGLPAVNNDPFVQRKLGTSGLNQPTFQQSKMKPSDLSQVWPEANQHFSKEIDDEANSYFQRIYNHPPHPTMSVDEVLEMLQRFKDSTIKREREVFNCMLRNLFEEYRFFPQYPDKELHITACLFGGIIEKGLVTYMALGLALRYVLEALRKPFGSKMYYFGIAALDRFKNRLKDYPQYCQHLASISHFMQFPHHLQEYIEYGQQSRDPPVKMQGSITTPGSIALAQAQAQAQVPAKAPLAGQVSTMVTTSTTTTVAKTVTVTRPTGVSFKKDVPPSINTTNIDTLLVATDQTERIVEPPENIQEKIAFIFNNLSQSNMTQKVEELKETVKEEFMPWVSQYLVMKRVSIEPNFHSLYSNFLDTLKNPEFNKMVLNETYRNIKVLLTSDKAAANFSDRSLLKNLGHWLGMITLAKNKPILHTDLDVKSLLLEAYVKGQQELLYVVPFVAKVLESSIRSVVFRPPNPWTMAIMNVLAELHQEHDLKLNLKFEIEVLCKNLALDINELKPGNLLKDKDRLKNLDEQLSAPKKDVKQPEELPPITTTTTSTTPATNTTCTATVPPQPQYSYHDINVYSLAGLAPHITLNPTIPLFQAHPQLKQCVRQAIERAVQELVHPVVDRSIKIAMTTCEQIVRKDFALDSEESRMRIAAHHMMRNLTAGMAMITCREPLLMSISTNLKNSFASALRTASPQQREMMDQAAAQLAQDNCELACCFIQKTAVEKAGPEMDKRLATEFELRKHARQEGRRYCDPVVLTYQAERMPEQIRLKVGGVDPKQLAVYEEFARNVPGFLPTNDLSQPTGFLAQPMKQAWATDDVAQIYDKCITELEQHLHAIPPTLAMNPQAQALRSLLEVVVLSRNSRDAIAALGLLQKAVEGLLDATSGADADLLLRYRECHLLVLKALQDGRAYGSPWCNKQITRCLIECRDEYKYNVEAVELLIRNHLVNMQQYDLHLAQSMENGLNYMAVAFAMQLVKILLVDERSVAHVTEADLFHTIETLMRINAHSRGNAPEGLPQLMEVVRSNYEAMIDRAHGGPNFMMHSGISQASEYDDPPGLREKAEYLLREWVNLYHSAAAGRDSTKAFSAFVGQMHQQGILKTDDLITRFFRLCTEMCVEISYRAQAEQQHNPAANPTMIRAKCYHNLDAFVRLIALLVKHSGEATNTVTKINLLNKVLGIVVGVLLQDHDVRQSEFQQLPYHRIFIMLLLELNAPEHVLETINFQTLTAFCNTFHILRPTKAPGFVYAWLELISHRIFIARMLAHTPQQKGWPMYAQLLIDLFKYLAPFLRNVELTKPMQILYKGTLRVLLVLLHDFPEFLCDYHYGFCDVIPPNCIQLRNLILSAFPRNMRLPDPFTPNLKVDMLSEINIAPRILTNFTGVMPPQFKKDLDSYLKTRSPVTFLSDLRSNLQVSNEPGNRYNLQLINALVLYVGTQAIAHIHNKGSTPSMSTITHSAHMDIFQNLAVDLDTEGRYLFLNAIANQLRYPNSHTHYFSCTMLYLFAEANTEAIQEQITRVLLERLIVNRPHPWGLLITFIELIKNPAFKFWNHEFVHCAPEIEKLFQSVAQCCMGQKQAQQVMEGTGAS

[4] = target: Survival of motor neuron-related-splicing factor 30 (Homo sapiens) (UniProt O75940); experiment: Binding affinity to survival of motor neuron-related-splicing factor 30 in human INA-6 cells after 3 hrs by nanoLC-MS/MS method; type: cell-based; in short: as §1
Sequence of Survival of motor neuron-related-splicing factor 30 (Homo sapiens) (O75940 whole entry): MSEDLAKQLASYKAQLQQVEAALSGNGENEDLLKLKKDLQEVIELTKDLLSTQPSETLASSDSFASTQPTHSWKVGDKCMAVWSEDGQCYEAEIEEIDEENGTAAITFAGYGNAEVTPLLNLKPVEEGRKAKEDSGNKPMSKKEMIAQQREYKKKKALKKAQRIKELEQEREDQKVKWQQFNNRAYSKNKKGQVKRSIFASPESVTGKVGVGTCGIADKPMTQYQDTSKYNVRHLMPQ

[5] = target: MICOS complex subunit MIC19 (Homo sapiens) (UniProt Q9NX63); experiment: Binding affinity to MICOS complex subunit MIC19 in human INA-6 cells after 3 hrs by nanoLC-MS/MS method; type: cell-based; in short: as §1
[6] = target: Programmed cell death protein 6 (Homo sapiens) (UniProt O75340); experiment: Binding affinity to PDCD6 protein in human INA-6 cells after 3 hrs by nanoLC-MS/MS method; type: cell-based; in short: as §1
[7] = target: MICOS complex subunit MIC25 (Homo sapiens) (UniProt Q9BRQ6); experiment: Binding affinity to MICOS complex subunit MIC25 in human INA-6 cells after 3 hrs by nanoLC-MS/MS method; type: cell-based; in short: as §1
Sequence of MICOS complex subunit MIC25 (Homo sapiens) (Q9BRQ6 whole entry, one chain of several): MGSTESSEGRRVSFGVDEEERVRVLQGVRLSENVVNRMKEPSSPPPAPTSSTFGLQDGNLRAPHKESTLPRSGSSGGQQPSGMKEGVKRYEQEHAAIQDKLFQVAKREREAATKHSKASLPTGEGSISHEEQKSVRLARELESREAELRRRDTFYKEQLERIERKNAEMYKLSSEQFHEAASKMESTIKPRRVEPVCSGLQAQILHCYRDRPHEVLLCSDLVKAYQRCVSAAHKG

[8] = target: Protein MON2 homolog (Homo sapiens) (UniProt Q7Z3U7); experiment: Binding affinity to MON2 protein in human INA-6 cells after 3 hrs by nanoLC-MS/MS method; type: cell-based; in short: as §1
[9] = target: Conserved oligomeric Golgi complex subunit 6 (Homo sapiens) (UniProt Q9Y2V7); experiment: Binding affinity to COG6 in human INA-6 cells after 3 hrs by nanoLC-MS/MS method; type: cell-based; in short: as §1
[10] = target: MICOS complex subunit MIC10 (Homo sapiens) (UniProt Q5TGZ0); experiment: Binding affinity to MICOS complex subunit MIC10 in human INA-6 cells after 3 hrs by nanoLC-MS/MS method; type: cell-based; in short: as §1
Sequence of MICOS complex subunit MIC10 (Homo sapiens) (Q5TGZ0 whole entry, one chain of several): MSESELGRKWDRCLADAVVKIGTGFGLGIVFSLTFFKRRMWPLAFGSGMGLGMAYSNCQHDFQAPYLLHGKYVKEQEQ

[11] = target: Conserved oligomeric Golgi complex subunit 8 (Homo sapiens) (UniProt Q96MW5); experiment: Binding affinity to COG8 in human INA-6 cells after 3 hrs by nanoLC-MS/MS method; type: cell-based; in short: as §1
[12] = target: Serine/threonine-protein phosphatase 6 regulatory ankyrin repeat subunit A (Homo sapiens) (UniProt O15084); experiment: Binding affinity to serine/threonine-protein phosphatase 6 regulatory ankyrin repeat subunit A in human INA-6 cells after 3 hrs by nanoLC-MS/MS method; type: cell-based; in short: as §1
Sequence of Serine/threonine-protein phosphatase 6 regulatory ankyrin repeat subunit A (Homo sapiens) (O15084 whole entry): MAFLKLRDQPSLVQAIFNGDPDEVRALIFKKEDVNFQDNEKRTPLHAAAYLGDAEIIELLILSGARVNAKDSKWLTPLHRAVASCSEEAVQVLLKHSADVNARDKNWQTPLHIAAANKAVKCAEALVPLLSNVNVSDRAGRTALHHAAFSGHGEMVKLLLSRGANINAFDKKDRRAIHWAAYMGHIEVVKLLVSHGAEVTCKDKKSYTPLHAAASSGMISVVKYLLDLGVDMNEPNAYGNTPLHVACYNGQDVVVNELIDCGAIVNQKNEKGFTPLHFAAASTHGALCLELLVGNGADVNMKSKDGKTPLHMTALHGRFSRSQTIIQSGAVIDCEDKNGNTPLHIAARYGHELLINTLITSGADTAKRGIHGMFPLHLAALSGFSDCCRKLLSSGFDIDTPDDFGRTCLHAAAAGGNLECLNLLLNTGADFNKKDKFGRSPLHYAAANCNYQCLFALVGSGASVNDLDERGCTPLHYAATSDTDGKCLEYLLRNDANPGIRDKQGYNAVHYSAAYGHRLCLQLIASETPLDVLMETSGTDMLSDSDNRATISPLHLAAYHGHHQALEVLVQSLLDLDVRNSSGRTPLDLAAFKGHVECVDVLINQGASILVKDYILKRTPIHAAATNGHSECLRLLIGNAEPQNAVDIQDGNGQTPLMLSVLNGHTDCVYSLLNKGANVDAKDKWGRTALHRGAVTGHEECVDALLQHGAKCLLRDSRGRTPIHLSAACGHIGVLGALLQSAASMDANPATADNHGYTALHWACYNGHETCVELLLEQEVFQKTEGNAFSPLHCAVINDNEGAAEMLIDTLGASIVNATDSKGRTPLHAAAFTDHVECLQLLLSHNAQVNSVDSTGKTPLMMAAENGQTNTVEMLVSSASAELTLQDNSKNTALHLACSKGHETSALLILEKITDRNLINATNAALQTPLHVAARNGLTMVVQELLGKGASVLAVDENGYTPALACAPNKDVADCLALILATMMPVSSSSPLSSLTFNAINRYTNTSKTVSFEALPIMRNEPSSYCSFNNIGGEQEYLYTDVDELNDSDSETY

[13] = target: Stalled ribosome sensor GCN1 (Homo sapiens) (UniProt Q92616); experiment: Binding affinity to GCN1 protein in human INA-6 cells after 3 hrs by nanoLC-MS/MS method; type: cell-based; in short: as §1
[14] = target: CCR4-NOT transcription complex subunit 4 (Homo sapiens) (UniProt O95628); experiment: Binding affinity to CCR4-NOT transcription complex subunit 4 in human INA-6 cells after 3 hrs by nanoLC-MS/MS method; type: cell-based; in short: as §1
[15] = target: Serine/threonine-protein kinase mTOR (Homo sapiens) (UniProt P42345); experiment: Binding affinity to mTOR protein in human INA-6 cells after 3 hrs by nanoLC-MS/MS method; type: cell-based; in short: as §1
[16] = target: Conserved oligomeric Golgi complex subunit 3 (Homo sapiens) (UniProt Q96JB2); experiment: Binding affinity to COG3 in human INA-6 cells after 3 hrs by nanoLC-MS/MS method; type: cell-based; in short: as §1
[17] = target: CCR4-NOT transcription complex subunit 1 (Homo sapiens) (UniProt A5YKK6); experiment: Binding affinity to CCR4-NOT transcription complex subunit 1 in human INA-6 cells after 3 hrs by nanoLC-MS/MS method; type: cell-based; in short: as §1
[18] = target: DNA-dependent protein kinase catalytic subunit (Homo sapiens) (UniProt P78527); experiment: Binding affinity to PRKDC protein in human INA-6 cells after 3 hrs by Western blot method; type: cell-based; in short: as §2
[19] = target: Serine/threonine-protein phosphatase 6 regulatory ankyrin repeat subunit B (Homo sapiens) (UniProt Q8N8A2); experiment: Binding affinity to serine/threonine-protein phosphatase 6 regulatory ankyrin repeat subunit B in human INA-6 cells after 3 hrs by nanoLC-MS/MS method; type: cell-based; in short: as §1
[20] = target: Serine-protein kinase ATM (Homo sapiens) (UniProt Q13315); experiment: Binding affinity to ATM protein in human INA-6 cells after 3 hrs by Western blot method; type: cell-based; in short: as §2
INA-6 = experiment: Inhibition of heat shock response in human INA-6 cells assessed as reduction in HSF-1 mediated upregulation of the heat shock protein HSP27 at 50 uM preincubated for 4 hrs followed by HSP90 inhibitor and HSR inducer NVP-AUY922 addition measured after 4 hrs by ELISA; type: functional, cell-based
[21] = target: Serine/threonine-protein kinase ATR (Homo sapiens) (UniProt Q13535); experiment: Binding affinity to ATR protein in human INA-6 cells after 3 hrs by Western blot method; type: cell-based; in short: as §2

Sequence of Serine/threonine-protein phosphatase 6 regulatory ankyrin repeat subunit C (Homo sapiens) (Q8NB46 whole entry): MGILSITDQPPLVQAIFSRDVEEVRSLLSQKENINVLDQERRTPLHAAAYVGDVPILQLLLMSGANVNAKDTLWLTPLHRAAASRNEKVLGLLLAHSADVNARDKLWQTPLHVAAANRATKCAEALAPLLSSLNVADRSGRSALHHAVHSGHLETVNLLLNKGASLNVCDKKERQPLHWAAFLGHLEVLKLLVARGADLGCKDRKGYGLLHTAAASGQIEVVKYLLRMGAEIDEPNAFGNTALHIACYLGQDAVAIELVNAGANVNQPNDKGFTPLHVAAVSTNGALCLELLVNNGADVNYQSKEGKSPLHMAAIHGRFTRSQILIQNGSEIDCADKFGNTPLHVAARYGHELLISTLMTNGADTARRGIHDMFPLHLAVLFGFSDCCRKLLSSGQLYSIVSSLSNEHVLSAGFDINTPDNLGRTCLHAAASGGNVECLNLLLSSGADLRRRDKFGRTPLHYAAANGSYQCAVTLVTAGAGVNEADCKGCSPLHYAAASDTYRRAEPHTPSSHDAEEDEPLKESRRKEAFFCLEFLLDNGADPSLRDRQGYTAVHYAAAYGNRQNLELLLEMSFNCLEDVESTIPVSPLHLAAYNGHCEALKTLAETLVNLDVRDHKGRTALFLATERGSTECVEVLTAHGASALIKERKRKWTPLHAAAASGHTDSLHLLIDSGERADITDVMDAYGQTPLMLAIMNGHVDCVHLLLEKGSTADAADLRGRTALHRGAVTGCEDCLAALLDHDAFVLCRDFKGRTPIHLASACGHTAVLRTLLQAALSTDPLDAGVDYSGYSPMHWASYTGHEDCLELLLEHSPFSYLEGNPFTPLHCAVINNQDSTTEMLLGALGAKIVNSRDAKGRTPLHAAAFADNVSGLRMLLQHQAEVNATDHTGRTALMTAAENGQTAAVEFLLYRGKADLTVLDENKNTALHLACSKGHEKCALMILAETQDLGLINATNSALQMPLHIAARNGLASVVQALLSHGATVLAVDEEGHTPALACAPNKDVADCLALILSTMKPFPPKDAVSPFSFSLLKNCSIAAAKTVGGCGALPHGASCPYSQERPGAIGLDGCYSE

Activity [1] | Activity [3] | Activity [5] | Activity [7] | Activity [8] | Activity [9] | Activity [10] | Activity [11] | Activity [12] | Activity [13] | Activity [14] | Activity [15] | Activity [16] | Activity [17] | Activity [19] | Compound | Activity [4] | Activity [6] | heat shock response inhibition (active/not active) (INA-6) | also measured
Active | Active | Active | Active | Active | Active | Active | Active | Active | Active | Active | Active | Active | Active | Active | O=C(CCCC[C@@H]1SC[C@@H]2NC(=O)N[C@@H]21)NCCOCCOCCNCCOc1ccc(C(C(=O)NCc2ccccc2)N(C(=O)CCc2ccc(O)cc2)C2CC2)cc1 (mixture of isomers) | Active | Active | inactive | Activity [2]: Active; Activity [18]: Active; Activity [20]: Active; Activity [21]: Active
Active | Active | Active | Active | Active | Active | Active | Active | Active | Active | Active | Active | Active | Active | Active | O=C(CCCC[C@@H]1SC[C@@H]2NC(=O)N[C@@H]21)NCCOCCOCCNCCOc1ccc(C(C(=O)NCc2ccccc2)N(C(=O)CCc2ccccc2)C2CC2)cc1 (mixture of isomers) | Active | Active | inactive | –
